Test results taken from ChEMBL document CHEMBL1122125, “Synthesis and in vivo antitumor activity of potential 5-fluorouracil prodrugs” (1982).

Legend:
Type in all cases: functional
Mus musculus [1] = test: Antitumor activity was determined for median survival of mice against P-388 leukemia in mice at a dose of 200 mg/kg
Procedure, shortened: (§1)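 Male B6D2F1J mice implanted ip with 10⁶ P-388 cells on day 0; test agents given ip on days 1–4 (qd × 4) in sterile saline, or in 10% Tween 80 for the lipophilic thioether. Groups of 5 treated mice, with 10–17 untreated controls per experiment. Mice weighed on days 1 and 7 to give the 7-day weight change in g and %. Survival recorded in days as median and range.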

Mus musculus [2] = test: Antitumor activity was determined for survival range of mice against P-388 leukemia in mice at a dose of 25 mg/kg; procedure, shortened: as §1
L1210 = test: Evaluated for cytotoxicity against L1210 mouse leukemia cells; details: read-out: ID50 (the source's name)
Procedure, shortened: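 L1210 murine leukemia cells in Eagle's minimal essential medium with 15% fetal calf serum, streptomycin (100 μg/mL), penicillin (100 units/mL) and 0.05 mM 2-mercaptoethanol. Cells counted by Coulter counter after 48 h exposure. ID50 is the 50% growth-inhibitory dose. Triplicate assays, standard deviation ±10%.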

Mus musculus [3] = test: Antitumor activity was determined for 7-day average percent weight change against P-388 leukemia in mice at a dose of 200 mg/kg
Procedure, shortened: (§2)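 Male B6D2F1J mice given 10⁶ P-388 cells ip on day 0, then treated ip once daily on days 1-4 (qd × 4), 5 mice per dose group. Compounds dosed in sterile saline, except one lipophilic thioether given in 10% Tween 80. Mice weighed on days 1 and 7; mean weight per mouse on day 1 and 7-day weight change reported in g and as percent.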

Mus musculus [4] = test: Antitumor activity was determined for survival range of mice against P-388 leukemia in mice at a dose of 300 mg/kg; procedure, shortened: as §1
Mus musculus [5] = test: Percent increase in life span against P-388 leukemia in mice was determined at a dose of 200 mg/kg; details: P388
Procedure, shortened: (§3)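 Male B6D2F1J mice, 5 per dose group, received 10⁶ P-388 cells ip on day 0. Dosing was ip qd × 4 on days 1-4 in sterile saline, or 10% Tween 80 for the butyl thioether. Median survival times of treated (T) and untreated control (C, 10-17 mice) groups were compared: %ILS = [(T/C) − 1]100. Weights taken on days 1 and 7.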

Mus musculus [6] = test: Antitumor activity was determined for survival range of mice against P-388 leukemia in mice at a dose of 50 mg/kg; procedure, shortened: as §1
Mus musculus [7] = test: Antitumor activity was determined for average 7-day weight change against P-388 leukemia in mice at a dose of 200 mg/kg; procedure, shortened: as §2
Mus musculus [8] = test: Percent increase in life span against P-388 leukemia in mice was determined at a dose of 50 mg/kg; details: P388; procedure, shortened: as §3
Mus musculus [9] = test: Percent increase in life span against P-388 leukemia in mice was determined at a dose of 25 mg/kg; details: P388; procedure, shortened: as §3
Mus musculus [10] = test: Antitumor activity was determined for 7-day average percent weight change against P-388 leukemia in mice at a dose of 25 mg/kg; procedure, shortened: as §2
Mus musculus [11] = test: Antitumor activity was determined for average 7-day weight change against P-388 leukemia in mice at a dose of 50 mg/kg; procedure, shortened: as §2
Mus musculus [12] = test: Antitumor activity was determined for average 7-day weight change against P-388 leukemia in mice at a dose of 300 mg/kg; procedure, shortened: as §2
Mus musculus [13] = test: Percent increase in life span against P-388 leukemia in mice was determined at a dose of 300 mg/kg; details: P388; procedure, shortened: as §3
Mus musculus [14] = test: Antitumor activity was determined for survival range of mice against P-388 leukemia in mice at a dose of 100 mg/kg; procedure, shortened: as §1
Mus musculus [15] = test: Antitumor activity was determined for average weight on day 1 against P-388 leukemia in mice at a dose of 50 mg/kg
Procedure, shortened: (§4)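 Male B6D2F1J mice, groups of 5, inoculated ip with 10⁶ P-388 cells on day 0. Drug given ip on days 1-4 (qd × 4) in sterile saline, or in 10% Tween 80 for the poorly water-soluble thioether. Average weight per mouse recorded on day 1, with reweighing on day 7 for percent weight change. Untreated control groups had 10-17 animals per experiment.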

Mus musculus [16] = test: Antitumor activity was determined for median survival of mice against P-388 leukemia in mice at a dose of 50 mg/kg; procedure, shortened: as §1
Mus musculus [17] = test: Antitumor activity was determined for 7-day average percent weight change against P-388 leukemia in mice at a dose of 300 mg/kg; procedure, shortened: as §2
Mus musculus [18] = test: Antitumor activity was determined for average weight on day 1 against P-388 leukemia in mice at a dose of 300 mg/kg; procedure, shortened: as §4
Mus musculus [19] = test: Percent increase in life span against P-388 leukemia in mice was determined at a dose of 100 mg/kg; details: P388; procedure, shortened: as §3
Mus musculus [20] = test: Antitumor activity was determined for 7-day average percent weight change against P-388 leukemia in mice at a dose of 50 mg/kg; procedure, shortened: as §2
Mus musculus [21] = test: Antitumor activity was determined for median survival of mice against P-388 leukemia in mice at a dose of 25 mg/kg; procedure, shortened: as §1
Mus musculus [22] = test: Antitumor activity was determined for median survival of mice against P-388 leukemia in mice at a dose of 300 mg/kg; procedure, shortened: as §1
Mus musculus [23] = test: Antitumor activity was determined for average 7-day weight change against P-388 leukemia in mice at a dose of 100 mg/kg; procedure, shortened: as §2
Mus musculus [24] = test: Antitumor activity was determined for survival range of mice against P-388 leukemia in mice at a dose of 200 mg/kg; procedure, shortened: as §1
Mus musculus [25] = test: Antitumor activity was determined for median survival of mice against P-388 leukemia in mice at a dose of 100 mg/kg; procedure, shortened: as §1
Mus musculus [26] = test: Antitumor activity was determined for average 7-day weight change against P-388 leukemia in mice at a dose of 25 mg/kg; procedure, shortened: as §2
Mus musculus [27] = test: Antitumor activity was determined for average weight on day 1 against P-388 leukemia in mice at a dose of 200 mg/kg; procedure, shortened: as §4
Mus musculus [28] = test: Antitumor activity was determined for average weight on day 1 against P-388 leukemia in mice at a dose of 25 mg/kg; procedure, shortened: as §4
Mus musculus [29] = test: Antitumor activity was determined for average weight on day 1 against P-388 leukemia in mice at a dose of 100 mg/kg; procedure, shortened: as §2
Mus musculus [30] = test: Antitumor activity was determined for 7-day average percent weight change against P-388 leukemia in mice at a dose of 100 mg/kg; procedure, shortened: as §2

O=C(O)[C@H]1OC(n2cc(F)c(=O)[nH]c2=O)[C@H](O)[C@@H]1O (stereo partly specified)
Survival median (Mus musculus [1]): 16
Survival range (Mus musculus [2]): 14
IC50 (L1210): > 1000 µM
Weight change (Mus musculus [3]): -3%
Survival range (Mus musculus [4]): 16
ILS at 200 mg/kg (Mus musculus [5]): 45%
Survival range (Mus musculus [6]): 13
Average weight (Mus musculus [7]): -0.8 g mouse-1
ILS at 50 mg/kg (Mus musculus [8]): 36%
ILS at 25 mg/kg (Mus musculus [9]): 27%
Weight change (Mus musculus [10]): 10%
Average weight (Mus musculus [11]): 1.6 g mouse-1
Average weight (Mus musculus [12]): 0 g mouse-1
ILS at 300 mg/kg (Mus musculus [13]): 63%
Survival range (Mus musculus [14]): 15
Average weight (Mus musculus [15]): 24.2 g mouse-1
Survival median (Mus musculus [16]): 15
Weight change (Mus musculus [17]): 0%
Average weight (Mus musculus [18]): 25 g mouse-1
ILS at 100 mg/kg (Mus musculus [19]): 45%
Weight change (Mus musculus [20]): 7%
Survival median (Mus musculus [21]): 14
Survival median (Mus musculus [22]): 18
Average weight (Mus musculus [23]): 2 g mouse-1
Survival range (Mus musculus [24]): 16
Survival median (Mus musculus [25]): 16
Average weight (Mus musculus [26]): 2.6 g mouse-1
Average weight (Mus musculus [27]): 23.8 g mouse-1
Average weight (Mus musculus [28]): 24.6 g mouse-1
Average weight (Mus musculus [29]): 23.6 g mouse-1
Weight change (Mus musculus [30]): 8%
